Data set [1] relates to H441 and Calu-3 cells. As to the kind of experiment: Cell-proliferation, H441 and Calu-3 reported together. The class given is cell-based, human. The conditions noted are these: for effect on Bn-stimulated increase in cell-proliferation: H441 and Calu-3 cells, Bn 1 μM, 24 hr, CCK-8 and MTS.
Data set [2] relates to p44/42. Briefly: p44/42 MAPK phosphorylation. The class given is cell-based, human.
In data set [3] the test system is Akt. Briefly: Akt phosphorylation. The format is cell-based, human.
For data set [4], the system named is HER2. Briefly: HER2 phosphorylation. The class given is cell-based, human. Particulars: for EC50, HER2 phosphorylation: mean ± SEM of three independent experiments. An outline of the steps:
(§1)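 H441 or H2087 cells at 80% confluence were serum-starved overnight, then given Bn (0.1-100 nM) or NRG-1 (0.1-100 ng/mL) for 3 min. Cells were lysed in RIPA buffer (pH 7.6) and protein was measured by BCA. Lysates were run on a 4–20% gel and blotted for phospho-EGFR Tyr1068, HER2 Tyr1248 and HER3 Tyr1289, with tubulin as loading control. Bands were read by densitometry as % basal; mean ± SEM, ≥3 experiments.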

In data set [5] the test system is EGFR, HER2, and HER3. Briefly: EGFR, HER2 and HER3 phosphorylation reported together. The class given is cell-based, human. An outline of the steps:
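Time course: serum-starved (overnight) H441, H2087 or Calu-3 cells were stimulated with Bn 100 nM or NRG-1 100 ng/mL for 3-60 min. Cells were lysed in RIPA and blotted for phospho-EGFR (Tyr1068), HER2 (Tyr1248) and HER3 (Tyr1289) using primary antibodies at 1:1000 overnight at 4 °C. Tubulin served as loading control, and background-subtracted densitometry was expressed as % of basal.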

Data set [6] has as its system HER3/HER2. As to the kind of experiment: HER3/HER2 heterodimerization. The class given is cell-based, human. The conditions noted are these: H441 and Calu-3 cells; 100 nM Bn or 100 ng/mL NRG-1. An outline of the steps: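 Serum-starved H441 and Calu-3 cells received no addition, 100 nM Bn or 100 ng/mL NRG-1. RIPA lysate (800 μg protein) was incubated with anti-HER3 antibody for 1 hr at 4 °C, then with protein A/G agarose overnight at 4 °C. Beads were washed five times in RIPA and boiled in Laemmli buffer. Partners were detected by Western blot, with tubulin from whole-cell extract as loading control; values are given as ratio to control.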

Data set [7] has as its system HER3/EGFR. As to the kind of experiment: HER3/EGFR heterodimerization. The class given is cell-based, human. The conditions noted are these: H441 and Calu-3 cells; 100 nM Bn or 100 ng/mL NRG-1. An outline of the steps: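 Serum-starved (overnight) 80%-confluent cells treated with test peptide (100 nM) or reference ligand (100 ng/mL); lysed in RIPA (pH 7.6), sonicated, cleared. 800 μg protein with anti-HER3 antibody, 1 hr at 4 °C, then protein A/G agarose overnight at 4 °C; five RIPA washes. Immunoblotted for partner receptors by chemiluminescence; background-subtracted densitometry as ratio to untreated control; whole-extract tubulin as loading control.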

The subject of data set [8] is EGFR. As to the kind of experiment: EGFR phosphorylation. The class given is cell-based, human. Particulars: for EC50, EGFR phosphorylation: mean ± SEM of three independent experiments. An outline of the steps:
as §1

Data set [9] addresses HER3 (Homo sapiens, UniProt P21860). Briefly: HER3 phosphorylation. The class given is cell-based. Particulars: for EC50, HER3 phosphorylation: mean ± SEM of three independent experiments. An outline of the steps: as §1
The mark [10] stands for this setting: Wortmannin 1 μM or LY294002 10 μM.
Setting [11] is: H441 cells, NRG-1 0.1-100 ng/mL, 3 min.
Setting [12] is: H441 cells, dose-response, 3 min, Bn 100 nM maximal, NRG-1 0.1-100 ng/mL.
Setting [13] is: H2087 cells, 100 nM Bn or 100 ng/mL NRG-1, 3 min.
Setting [14] is: Calu-3 cells, Bn 100 nM or NRG-1 100 ng/mL.

As for `COC[C@H]1OC(=O)c2coc3c2[C@@]1(C)C1=C(C3=O)[C@@H]2CCC(=O)[C@@]2(C)C[C@H]1OC(C)=O` [Wortmannin, wortmannin], in [1] (setting [10]), the “effect on Bn-stimulated increase in cell-proliferation” value (“effect on Bn-stimulated increase” below) was “no significant effect”.

As to `O=c1cc(N2CCOCC2)oc2c(-c3ccccc3)cccc12` [LY294002], the “effect on Bn-stimulated increase” value in data set [1] (setting [10]) is recorded as “no significant effect”.

In the case of `COc1cc2ncnc(Nc3ccc(F)c(Cl)c3)c2cc1OCCCN1CCOCC1` [gefitinib], the “effect on Bn-stimulated increase” value in data set [1] (gefitinib 10 μg/mL) is reported as “no effect”. For the same molecule, the activity at 10 µg/mL in [1] (Homo sapiens, 24 h, read-out: basal stimulation (% of control)) is 36 to 45%; in data set [2] (Homo sapiens, NCI-H441, read-out: basal phosphorylation of p44/42 (% of control)), 75%; in data set [3] (Homo sapiens, NCI-H441, read-out: basal phosphorylation of Akt (% of control)) it was 79%. Also, the “effect on Bn-stimulated phosphorylation of p44/42” value in data set [2] (H441 cells, gefitinib 10 μg/mL or EGFR knockdown, Bn 100 nM, 15 min) is reported as “did not affect”. In data set [3], the “effect on Bn-induced increment of Akt phosphorylation” value was “no significant inhibitory effect”.

With neuregulin-1 [NRG-1], the “EC50, HER2 phosphorylation” value came to 16.3 ± 3.4 ng/mL in [4] (setting [11]) and 7.8 ± 2.0 ng/mL in data set [4] (H2087 cells, NRG-1, 3 min). Besides, the “maximal HER2 phosphorylation (fold increase)” value in data set [4] (setting [12]) is listed as 34 fold. The “HER2 phosphorylation (fold increase)” value in data set [4] (setting [13]) is 22 fold. For the same molecule, the “duration of HER2 phosphorylation” value in data set [4] (H2087 cells, NRG-1 100 ng/mL) was “prolonged phosphorylation”. For the same molecule, the “stimulation time of maximum EGFR, HER2 and HER3 phosphorylation” value in [5] (setting [14]) fell in the range of 30 to 60 min. The “maximal stimulation compared with Bn” value in [5] (H441, H2087 and Calu-3 cells, Bn 100 nM, NRG-1 100 ng/mL) is “greater than that seen with Bn”. Also, the “time of maximum phosphorylation of EGFR, HER2, and HER3” value in [5] (H441 cells, Bn 100 nM or NRG-1 100 ng/mL) worked out at 3 min. Further, the HER3/HER2 heterodimerization entry in [6] is reported as “HER3/HER2 heterodimerization in both cell-lines”. The “phosphorylation of p44/42 at 60 minutes” value in [2] (setting [14]) is on record as “still present”; in data set [2] (H441 and H2087 cells, Bn 100 nM or NRG-1 100 ng/mL) it was “not maintained at 60 minutes”. In [2] (H441, H2087 and Calu-3 cells, Bn 100 nM or NRG-1 100 ng/mL), the “stimulation time of maximum phosphorylation of p44/42” value worked out at 15 min. Besides, the HER3/EGFR heterodimerization entry in [7] is reported as “induced HER3/EGFR”. The “time of maximum phosphorylation of Akt” value in data set [3] (H441, H2087 and Calu-3 cells, NRG-1 100 ng/mL) is 60 min. In addition, the “EC50, EGFR phosphorylation” value is 4.9 ± 0.9 ng/mL in data set [8] (setting [11]) and 9.7 ± 1.3 ng/mL in [8] (H2087 cells, NRG-1, 3 min). Further, in data set [8] (setting [13]), the “maximum EGFR phosphorylation (fold increase)” value came out at 5.2 fold. Also, the “phosphorylation of HER3 maintained at 60 minutes (fold increase)” value in [9] (H441 cells, NRG-1 100 ng/mL, 60 minutes, p < 0.05 vs. control) turned out to be 20 fold. Also, the “maximal HER3 phosphorylation (fold increase)” value in data set [9] (setting [12]) is recorded as 44 fold. In data set [9] (setting [13]), the “HER3 phosphorylation (fold increase)” value is given as 21 fold. The “duration of HER3 phosphorylation” value in data set [9] (H2087 cells, NRG-1 100 ng/mL) is “prolonged phosphorylation”.

B1: neuregulin-1 (protein)
chain: TSHLVKCAEKEKTFCVNGGECFMVKDLSNPSRYLCKCPNEFTGDRCQNYVMASFYKHLGIEFMEAEELYQK
modifications: the alternative R&D product is the beta1 ECD (2-246)
Regarding B1, the “EC50, HER3 phosphorylation” value worked out at 14.3 ± 1.7 ng/mL in data set [9] (setting [11]) and 8.1 ± 1.7 ng/mL in data set [9] (H2087 cells, NRG-1, 3 min).

The values above are taken from PMC7008087 (Biochimica et biophysica acta. Molecular cell research, 2019).
